SMILES strings stand for the structures.

The record followed here is ChEMBL document CHEMBL2331149, “Towards dual antithrombotic compounds - balancing thrombin inhibitory and fibrinogen GPIIb/IIIa binding inhibitory activities of 2,3-dihydro-1,4-benzodioxine derivatives through regio- and stereoisomerism” (Eur J Med Chem, 2013).

One assay concerns the target Integrin alpha-V/beta-3 (Homo sapiens, UniProt P05106+P06756). In words: Inhibition of biotinylated fibrinogen binding to human alphavbeta3 integrin receptor after 2 hrs by solid-phase competitive displacement assay. The class given is protein-complex assay. The procedure, abridged: (§1)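 Solid-phase competition with isolated human receptor (GPIIb/IIIa or GPV/IIIa) adsorbed overnight at 4 °C in Tris/NaCl buffer with 1 mM Ca2+, Mg2+ and Mn2+, pH 7.4. Blocked with 1% BSA. Serially diluted compounds plus biotinylated human fibrinogen incubated 2 h at room temperature. Bound fibrinogen detected with peroxidase anti-biotin antibody and chemiluminescence. Duplicates, at least three runs; IC50 from sigmoid fit.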

For assay [1], the species on record is Homo sapiens. The experiment in a line: Selectivity ratio of Ki for trypsin (unknown origin) to Ki for thrombin (unknown origin).
In assay [2] the target is Integrin alpha-IIb/beta-3 (Homo sapiens, UniProt P05106+P08514). The experiment in a line: Inhibition of biotinylated fibrinogen binding to human GP 2b/3a after 2 hrs by solid-phase competitive displacement assay. The class given is protein-complex assay. Summed up:
as §1

For a further assay, the target named is Trypsin (Homo sapiens, UniProt P07477+P07478+P35030). In words: Inhibition of trypsin (unknown origin) using S-2222 as substrate preincubated with enzyme for 15 mins prior to substrate addition measured every 10 s by amidolytic method. The class given is protein assay. Summed up: (§2)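 Chromogenic amidolytic assay read at 405 nm, 25 °C, with final enzyme levels: thrombin 0.5 NIH E/mL with S-2238 at 20 and 40 µM; factor Xa 1 mBAEE E/mL with S-2222 at 100 and 200 µM; trypsin 0.5 nkat/mL with S-2222 at 50 and 100 µM. Inhibitor diluted from DMSO stock to 0.5–100 µM, three concentrations, triplicate. Ki by Cheng–Prusoff from initial rates, averaged over all combinations.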

The species entered for assay [3] is Homo sapiens. In words: Selectivity ratio of Ki for factor 10a (unknown origin) to Ki for thrombin (unknown origin).
The target in the next assay is Coagulation factor X (Homo sapiens, UniProt P00742). In words: Inhibition of factor 10a (unknown origin) using S-2222 as substrate preincubated with enzyme for 15 mins prior to substrate addition measured every 10 s by amidolytic method. Summed up:
as §2

The next assay deals with Prothrombin (Homo sapiens, UniProt P00734). The experiment in a line: Inhibition of thrombin (unknown origin) using S-2238 as substrate preincubated with enzyme for 15 mins prior to substrate addition measured every 10 s by amidolytic method. Summed up:
as §2

In the case of `CCOC(=O)C(=O)N(Cc1ccccc1)c1ccc2c(c1)O[C@@H](COc1ccc(C(=N)N)cc1)CO2.O=C(O)C(F)(F)F`, the half-maximal inhibitory concentration (IC50) (at Integrin alpha-V/beta-3; in assay [2]) was greater than 200000 nM each time. For the same compound, the Ratio Ki came to 2.71 in the assay filed under Homo sapiens [1] and 35.9 in the assay filed under Homo sapiens [3]. The Ki on Trypsin was 210 nM; on Coagulation factor X, 2700 nM; at Prothrombin, 77.8 nM.

Take `N=C(N)c1ccc(OC[C@@H]2COc3ccc(N(Cc4ccccc4)C(=O)C(=O)O)cc3O2)cc1`: the results for the IC50 (at Integrin alpha-V/beta-3; in assay [2]) were greater than 200000 nM and 17600 nM, respectively. Further, the Ratio Ki in the assay listed under Homo sapiens [1] was found to be 0.51; in the assay filed under Homo sapiens [3], 0.47. Besides, the Ki on Trypsin is 1370 nM; on Coagulation factor X, 1270 nM; on Prothrombin, 2690 nM.

With `CCOC(=O)C(=O)N(Cc1ccccc1)c1ccc2c(c1)OC[C@@H](COc1ccc(C(=N)N)cc1)O2.O=C(O)C(F)(F)F`, the IC50 (at Integrin alpha-V/beta-3; in assay [2]) was greater than 200000 nM in each case. Further, the figures for the Ratio Ki in the assay filed under Homo sapiens [1] and in the assay listed under Homo sapiens [3] were 0.39 and 1.3, respectively. Besides, the Ki on Trypsin is 644 nM; on Coagulation factor X it was 2150 nM; at Prothrombin it was 1650 nM.

`N=C(N)c1ccc(OC[C@H]2COc3ccc(N(Cc4ccccc4)C(=O)C(=O)O)cc3O2)cc1`: the half-maximal inhibitory concentration (IC50) at Integrin alpha-V/beta-3 is greater than 200000 nM; in assay [2], 42600 nM. The Ratio Ki in the assay filed under Homo sapiens [1] was determined as 1; in the assay listed under Homo sapiens [3], 19.1. For the same compound, the Ki at Trypsin was determined as 267 nM; on Coagulation factor X, 5080 nM; at Prothrombin, 266 nM.

As to `N=C(N)c1ccc(OC[C@@H]2COc3cc(N(Cc4ccccc4)C(=O)C(=O)O)ccc3O2)cc1`, the IC50 at Integrin alpha-V/beta-3 was greater than 200000 nM; in assay [2], 1210 nM. Further, the Ratio Ki in the assay filed under Homo sapiens [1] came to 0.3; in the assay filed under Homo sapiens [3] it was 1.3. Further, the Ki was determined as 1550 nM at Trypsin, 5190 nM at Coagulation factor X and 5180 nM at Prothrombin.

As for `CCOC(=O)C(=O)N(Cc1ccccc1)c1ccc2c(c1)OC[C@H](COc1ccc(C(=N)N)cc1)O2.O=C(O)C(F)(F)F`, the half-maximal inhibitory concentration (IC50) (at Integrin alpha-V/beta-3; in assay [2]) was greater than 200000 nM in each case. The Ratio Ki in the assay filed under Homo sapiens [1] was 0.65; in the assay listed under Homo sapiens [3], 3.46. Also, the Ki at Trypsin was 283 nM; at Coagulation factor X it was 1510 nM; on Prothrombin it was 436 nM.

`N=C(N)c1ccc(OC[C@H]2COc3cc(N(Cc4ccccc4)C(=O)C(=O)O)ccc3O2)cc1`: the figures for the IC50 (at Integrin alpha-V/beta-3; in assay [2]) were greater than 200000 nM and 665 nM, respectively. In addition, the Ratio Ki in the assay listed under Homo sapiens [1] is 0.28; in the assay filed under Homo sapiens [3] it was 1.17. For the same compound, the Ki stood at 463 nM at Trypsin, 1960 nM at Coagulation factor X and 1670 nM at Prothrombin.

`CCOC(=O)C(=O)N(Cc1ccccc1)c1ccc2c(c1)O[C@H](COc1ccc(C(=N)N)cc1)CO2.O=C(O)C(F)(F)F`: the IC50 (on Integrin alpha-V/beta-3; in assay [2]) was greater than 200000 nM each time. Also, the results for the Ratio Ki in the assay listed under Homo sapiens [1] and in the assay listed under Homo sapiens [3] were 1.32 and 0.95, respectively. The figures for the inhibition constant (Ki) on Trypsin, on Coagulation factor X and on Prothrombin were 894 nM, 637 nM and 675 nM, respectively.
